Molecules are shown by their SMILES. *1 amine or outer side, *2 acyl side, *3 side chain or, on linkers, in order; H or OH if unused. Where a SMILES comes first, the peptide text is derived from it. Bridges are numbered along the chain shown (N, C = ends). [ ]: non-standard residue; d: D form. The star is where a group is joined. X1 = NC1=N[C@@H]([C@H](N[*:1])C(=O)[*:2])C[C@H](O)N1; ΔAla(Z-3-ureido) = NC(=O)N/C=C(\N)C(=O)O; AMC = Cc1cc(=O)oc2cc(N*)ccc12; β3hOrn = NCCC[C@H](N)CC(=O)*; Dap = NC[C@H](N)C(=O)O

The target in assay [1] is Human immunodeficiency virus type 1 integrase (Human immunodeficiency virus 1) (UniProt Q7ZJM1). Conditions: at 1 mM.
The target is the same in assay [2]. Particulars: at 200 µM.
Assay [3] shares this target. The assay is described as follows: Inhibitory activity against HIV-1 integrase at 200 uM. The method, boiled down: (§1)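 Integration reaction with HIV-1 integrase, run as in an earlier published method except for the detection step. The integration product was detected with digoxygenin-labelled oligonucleotides and an anti-digoxygenin antibody conjugated to horseradish peroxidase. Compounds were tested at 1 mM, 200 µM and 25 µM.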

For assay [4] the target is unchanged. The assay is described as follows: Inhibitory activity against HIV-1 integrase at 1 mM. The method, boiled down: as §1
The target of assay [5] is T1, Human immunodeficiency virus type 1 integrase (Human immunodeficiency virus 1, UniProt Q7ZJM1).
In assay [6] the target is T1, Human immunodeficiency virus type 1 integrase. This is another data set of the same source.
The target of assay [7] is Human immunodeficiency virus type 1 integrase (Human immunodeficiency virus 1) (UniProt Q7ZJM1). The assay is described as follows: Inhibition against HIV-1 integrase at 25 uM. The method, boiled down: as §1

For `NCCC[C@H](N)CC(=O)N[C@H]1CNC(=O)[C@H]([C@H]2C[C@H](O)NC(N)=N2)NC(=O)/C(=C/NC(N)=O)NC(=O)[C@H](CO)NC(=O)[C@H](CO)NC1=O` (β3hOrn-[Dap]SS[ΔAla(Z-3-ureido)][X1]; lactam 1-C), the inhibition in assay [1] and in assay [2] was < 50% throughout.

In the case of `OC[C@@H](O)[C@@H](O)[C@H](O)c1cnc([C@@H](O)[C@H](O)[C@H](O)CO)cn1`, the inhibition in assay [3] and in assay [4] was < 50% each time.

Turning to `COC(=O)C1(O)C[C@H](O)[C@@H](NC(C)=O)[C@H]([C@H](O)[C@H](O)CO)O1` (stereo partly drawn), the inhibition in assay [3] and in assay [4] was < 50% throughout.

For `COc1cccc2c1C(=O)c1c(O)c3c(c(O)c1C2=O)C[C@@](O)(C(=O)CO)C[C@@H]3O[C@H]1C[C@H](N)[C@H](O)[C@H](C)O1` [DOXORUBICIN], the IC50 – broadly, the concentration at which inhibition is half-maximal – was 900 nM in assay [5] and 2400 nM in assay [6].

For `Cc1[nH]n(-c2cccc(NC(=O)Nc3cccc(-n4[nH]c(C)c(/N=N/c5c(O)cc(S(=O)(=O)O)c6cc([N+](=O)[O-])ccc56)c4=O)c3)c2)c(=O)c1/N=N/c1c(O)cc(S(=O)(=O)O)c2cc([N+](=O)[O-])ccc12`, the inhibition in assay [7], in assay [1] and in assay [2] was > 50% each time.

As to `O=P(O)(O)O[C@@H]1O[C@H](CO)[C@@H](O)[C@H](O)[C@H]1O`, the inhibition in assay [3] and in assay [4] was < 50% each time.

Take `CC(=O)NC1=C(O)C[C@@](O)(C(=O)O)O[C@H]1[C@@H](O)[C@H](O)CO`: the inhibition in assay [3] and in assay [4] was < 50% each time.

Take `N[C@H]1[C@@H](OP(=O)(O)O)O[C@H](CO)[C@H](O)[C@@H]1O`: the inhibition in assay [3] and in assay [4] was < 50% throughout.

Take `O=C(NCNC(=O)NC1C(=O)NC(=O)N1CO)NC1C(=O)NC(=O)N1CO` (stereo not drawn): the inhibition (commonly the percentage by which the read-out fell short of the control) was < 50% in assay [7], > 50% in assay [1] and < 50% in assay [2].

In the case of `O=C(CC(O)CCc1ccc(O)c(O)c1)O[C@H]1Cc2cc(O)c(O)cc2O[C@H]1c1ccc(O)c(O)c1` (stereo partly drawn), the IC50 in assay [5] was 1400 nM; in assay [6] it was 1000 nM.

Take `NC[C@@H](O)c1ccc(OC(=O)[C@H](O)[C@@H](O)C(=O)O)c(OC(=O)[C@H](O)[C@@H](O)C(=O)O)c1`: the values for the inhibition in assay [7], in assay [1] and in assay [2] were < 50%, > 50% and < 50%, respectively.

As to `O=C1c2c(O)ccc(O)c2C(=O)c2c(NCCNCCO)ccc(NCCNCCO)c21` [MITOXANTRONE], the IC50 in assay [5] amounted to 3800 nM; in assay [6] it was 8000 nM.

Consider `N/N=C(\S)Nc1ccc(N/C(S)=N/N)cc1`, for which the results for the inhibition in assay [7], in assay [1] and in assay [2] were < 50%, > 50% and < 50%, respectively.

Turning to `O=C1c2ccc(O)c(O)c2C(=O)c2c(O)ccc(O)c21` [QUINALIZARIN], the IC50 stood at 4000 nM in assay [5] and 1000 nM in assay [6].

Turning to `O=C(/C=C\c1ccc(O)c(O)c1)OC1CC(O)(C(=O)O)CC(OC(=O)/C=C\c2ccc(O)c(O)c2)C1O` (stereo not drawn), the IC50 in assay [5] amounted to 640 nM; in assay [6], 660 nM.

Regarding `O=C(NCCCCCCNC(=O)NNc1ccccc1)NNc1ccccc1`, the inhibition in assay [1] and in assay [2] was < 50% in each case.

Turning to `O=C(NC(CO)(CO)CO)C(=O)NC(CO)(CO)CO`, the inhibition in assay [3] and in assay [4] was < 50% each time.

Regarding `O=C(/C=C/c1ccc(O)c(O)c1)O[C@H]1[C@H](O)C[C@](O)(C(=O)O)C[C@H]1OC(=O)/C=C/c1ccc(O)c(O)c1` (stereo in doubt; form 2), the IC50 worked out at 250 nM in assay [5] and 460 nM in assay [6].

On to `O=c1oc2c(O)c(O)cc3c(=O)oc4c(O)c(O)cc1c4c23` [ELLAGIC ACID], for which half-maximal inhibition in assay [5] (IC50) required 5100 nM.

Take `Cc1cc(=O)oc2cc(NC(=O)[C@H](CCCN=C(N)N)NC(=O)CN)ccc12` (H-Gly-Arg-{AMC}): the inhibition in assay [1] and in assay [2] was < 50% in each case.

On to `N=C(N)NCCCCNCCCNC(=N)N`, for which the inhibition in assay [3] and in assay [4] was < 50% each time.

For `OC[C@@H](O)[C@@H](O[C@H]1O[C@H](CO)[C@@H](O)[C@H](O)[C@H]1O)[C@H](O)[C@@H](O)CO`, the inhibition in assay [3] and in assay [4] was < 50% each time.

In the case of `OC[C@H]1O[C@@H](SC2O[C@H](CO)[C@H](O)[C@H](O)[C@H]2O)[C@H](O)[C@@H](O)[C@H]1O` (stereo partly drawn), the inhibition in assay [1] and in assay [2] was < 50% throughout.

Turning to `CCCNC(=O)NNC(=O)c1ccccc1NC(=O)NCCC`, the inhibition in assay [1] and in assay [2] was < 50% each time.

Regarding `Cc1cccc2c1C(O)=C1C(=O)C3C(O)=C(C(=O)NNC4(C(=O)O)CCCC4)C(=O)[C@@H](N(C)C)[C@@H]3C[C@@H]1C2(C)O` (stereo partly drawn), the IC50 amounted to 1200 nM in assay [5] and 3600 nM in assay [6].

With `OCC(CO)(CO)NCCCNC(CO)(CO)CO`, the inhibition in assay [3] and in assay [4] was < 50% each time.

Consider `Cc1cccc2c1C(O)=C1C(=O)C3C(O)=C(C(=O)NCNC(CO)(CO)CO)C(=O)[C@@H](N(C)C)[C@@H]3C[C@@H]1C2(C)O` (stereo partly drawn), for which the IC50 in assay [5] came out at 1100 nM; in assay [6] it was 500 nM.

Turning to `O=C[C@H](O)[C@@H](O)C(O[C@@H]1O[C@H](CO)[C@H](O)[C@H](O)[C@H]1O)[C@H](O)CO` (stereo partly drawn), the inhibition in assay [1] and in assay [2] was < 50% throughout.

Consider `O=c1c(O)cccc2cc(O)c(O)c(O)c12` [PURPUROGALLIN], for which, in assay [5], the IC50 amounted to 2100 nM. This counts as single-digit micromolar.

Regarding `CCNC(=O)[C@H](CCCCN(N)N)NC(=O)CNC(=O)[C@H](CC(C)C)NC(=O)[C@@H](NC(=O)[C@H](O)[C@@H](O)[C@H](O)[C@H](O)CO)C(C)C`, the inhibition in assay [1] and in assay [2] was < 50% each time.

For `Cc1cccc2c1C(O)=C1C(=O)C3C(O)=C(C(=O)NCN4CCN(C(=N)N=C(N)N)CC4)C(=O)[C@@H](N(C)C)[C@@H]3C[C@@H]1C2(C)O` (stereo partly drawn), the IC50 in assay [5] came out at 900 nM; in assay [6], 300 nM.

`Cc1cc(O)c2c(=O)c3c(O)cc(O)c4c5c(O)cc(O)c6c(=O)c7c(O)cc(C)c8c1c2c(c34)c(c78)c65` [HYPERICIN] showed a concentration for half-maximal inhibition (IC50) in assay [5] of 10000 nM.

For `N=C(N)NCCCC(NC(N)=O)C(=O)O` (single isomer, unassigned), the inhibition in assay [1] and in assay [2] was < 50% in each case.

For `NC(N)=Nc1nc(CSCC/C(N)=N/S(N)(=O)=O)cs1`, the inhibition in assay [1] and in assay [2] was < 50% in each case.

On to `O=C(/C=C\c1ccc(O)c(O)c1)OC1CC(OC(=O)/C=C\c2ccc(O)c(O)c2)(C(=O)O)CC(O)C1O` (stereo not drawn), for which the IC50 in assay [5] is 680 nM; in assay [6] it was 1080 nM.

For the molecule `O=C(/C=C\c1ccc(O)c(O)c1)OC1C(O)CC(OC(=O)/C=C\c2ccc(O)c(O)c2)(C(=O)O)CC1O` (stereo not drawn), the IC50 was determined as 9500 nM in assay [5] and 7800 nM in assay [6].

For `CCC1C/C(=N\NC(N)=O)C(NNC(N)=O)C(C)C1` (stereo not drawn), the inhibition in assay [1] and in assay [2] was < 50% throughout.

With `C[C@@H]1O[C@@H](OC2C[C@](O)(C(=O)CO)Cc3c(O)c4c(c(O)c32)C(=O)c2c(O)cccc2C4=O)C[C@H](N)[C@@H]1O` (stereo partly drawn), the IC50 in assay [5] was determined as 2300 nM; in assay [6] it was 4100 nM.

With `N#C/C(=C\c1ccc(O)c(O)c1)C(=O)NCCCNC(=O)/C(C#N)=C/c1ccc(O)c(O)c1`, the IC50 in assay [5] is 10000 nM; in assay [6], 3000 nM.

On to `CN[C@@H]1[C@H](O[C@H]2[C@H](O[C@H]3[C@H](O)[C@@H](O)[C@H](N=C(N)N)[C@@H](O)[C@@H]3N=C(N)N)O[C@@H](C)[C@]2(O)C=O)O[C@@H](CO)[C@H](O)[C@H]1O`, for which the inhibition in assay [1] and in assay [2] was < 50% in each case.

In the case of `OC[C@H]1O[C@H](OC[C@H]2OC(O)[C@H](O)[C@@H](O)[C@@H]2O)[C@H](O)[C@@H](O)[C@@H]1O` (stereo partly drawn), the inhibition in assay [3] and in assay [4] was < 50% each time.

With `O=P(O)(O)O[C@H]1O[C@H](CO)[C@@H](O)[C@H](O)[C@@H]1O`, the inhibition in assay [3] and in assay [4] was < 50% in each case.

Regarding `O=C(CNC(=O)NCc1ccoc1)NNC(=O)Nc1cccc(Cl)c1`, the inhibition in assay [1] and in assay [2] was < 50% each time.

As for `COC1/C=C/OC2(C)Oc3c(C)c(O)c4c(O)c(c(C=NN5C(C)CN(Cc6ccc([N+](=O)[O-])cc6)CC5C)c(O)c4c3C2=O)NC(=O)/C(C)=C\C=C\C(C)C(O)C(C)C(O)C(C)C(OC(C)=O)C1C` (stereo not drawn), the IC50 worked out at 20600 nM in assay [5] and 19700 nM in assay [6].

In the case of `CN[C@@H]1[C@H](OC2[C@@H](OC3[C@@H](N=C(N)N)[C@H](O)[C@@H](N=C(N)N)[C@H](O)[C@H]3O)O[C@@H](C)[C@]2(O)CO)O[C@@H](CO)[C@H](O)[C@H]1O` (stereo partly drawn), the inhibition in assay [3] and in assay [4] was < 50% in each case.

With `O=C(CCc1ccc(O)c(O)c1)c1ccc(O)c(O)c1O`, the IC50 turned out to be 1700 nM in assay [5] and 1000 nM in assay [6].

Take `OCCNCCNC(O)C(O)CO` (stereo not drawn): the inhibition in assay [1] and in assay [2] was < 50% each time.

`O=c1c(O)c(-c2ccc(O)c(O)c2)oc2cc(O)c(O)c(O)c12` [QUERCETAGETIN]: the IC50 in assay [5] was 1300 nM; in assay [6], 600 nM.

Take `O=C(/C=C/c1ccc(O)c(O)c1)O[C@H]1[C@H](O)C[C@](O)(C(=O)O)C[C@H]1OC(=O)/C=C/c1ccc(O)c(O)c1` (stereo in doubt; form 1): the IC50 in assay [5] was 790 nM; in assay [6], 540 nM.

For `CC(C)C[C@@H](C=O)NC(=O)N[C@H](C(=O)N[C@@H](CCC(N)=O)C(=O)N[C@@H](C)C=O)[C@@H]1CCN=C(N)N1`, the inhibition in assay [1] and in assay [2] was < 50% each time.

Turning to `C[Si](C)(C)C`, the IC50 in assay [5] is 17000 nM; in assay [6] it was 5000 nM.

(Values after ChEMBL document CHEMBL1133723, “Developing a dynamic pharmacophore model for HIV-1 integrase” (J Med Chem, 2000).)
